# Test results published in ChEMBL document CHEMBL3525967, “In vitro glucuronidation of the antibacterial triclocarban and its oxidative metabolites” (Drug Metab Dispos, 2012).
# Columns and labels:
# Liver microsome = test: Drug metabolism in human liver microsomes assessed as glucuronidation incubated for 5 mins prior to UDPGA addition measured after 5 to 30 mins by LC-UV analysis; type: ADME
# Summary of the method: (§1)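 Microsomes or Sf-9 Supersomes (5 µg protein in 200 µL 100 mM potassium phosphate pH 7.4) pre-treated with alamethicin on ice 15 min; substrate 10 µM final (2% DMSO), MgCl2 and saccharolactone 10 mM each; 5 min preincubation at 37 °C, then UDPGA to start. Samples taken at 5, 10, 15, 30 min (or 2, 5, 10, 15 min) into ACN with internal standard; LC-UV-ESI-MS/MS.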
# [1] = Drug metabolism in human intestinal microsomes assessed as glucuronidation incubated for 5 mins prior to UDPGA addition measured after 5 to 30 mins by LC-UV analysis; type: ADME, Intestine, Microsome; summary of the method: as §1
# [2] = molecular target: T1, UDP-glucuronosyltransferase 1A1 (Homo sapiens, UniProt P22309); test: Drug metabolism assessed as human UGT1A1-mediated glucuronidation expressed in baculovirus infected insect sf9 cells incubated for 5 mins prior to UDPGA addition measured after 5 to 30 mins by LC-UV analysis; type: ADME; summary of the method: as §1
# T1 sequence (P22309 whole entry): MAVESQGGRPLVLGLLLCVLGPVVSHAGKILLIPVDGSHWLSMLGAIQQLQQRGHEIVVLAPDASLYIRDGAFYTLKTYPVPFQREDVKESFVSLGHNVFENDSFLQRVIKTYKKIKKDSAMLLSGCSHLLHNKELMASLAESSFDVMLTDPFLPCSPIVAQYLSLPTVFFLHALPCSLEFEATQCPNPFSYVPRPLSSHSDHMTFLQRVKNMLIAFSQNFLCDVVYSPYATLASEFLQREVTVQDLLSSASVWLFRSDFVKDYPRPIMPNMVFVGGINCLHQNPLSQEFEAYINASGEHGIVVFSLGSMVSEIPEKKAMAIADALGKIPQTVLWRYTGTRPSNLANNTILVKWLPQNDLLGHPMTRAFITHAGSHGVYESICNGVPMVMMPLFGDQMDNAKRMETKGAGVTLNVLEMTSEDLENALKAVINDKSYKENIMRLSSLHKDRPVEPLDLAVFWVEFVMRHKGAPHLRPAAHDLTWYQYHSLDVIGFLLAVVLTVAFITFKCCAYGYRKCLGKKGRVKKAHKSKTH
# [3] = molecular target: T2, UDP-glucuronosyltransferase 1A6 (Homo sapiens, UniProt P19224); test: Drug metabolism assessed as human UGT1A6-mediated glucuronidation expressed in baculovirus infected insect sf9 cells incubated for 5 mins prior to UDPGA addition measured after 5 to 30 mins by LC-UV analysis; type: ADME; summary of the method: as §1
# T2 sequence (P19224 whole entry): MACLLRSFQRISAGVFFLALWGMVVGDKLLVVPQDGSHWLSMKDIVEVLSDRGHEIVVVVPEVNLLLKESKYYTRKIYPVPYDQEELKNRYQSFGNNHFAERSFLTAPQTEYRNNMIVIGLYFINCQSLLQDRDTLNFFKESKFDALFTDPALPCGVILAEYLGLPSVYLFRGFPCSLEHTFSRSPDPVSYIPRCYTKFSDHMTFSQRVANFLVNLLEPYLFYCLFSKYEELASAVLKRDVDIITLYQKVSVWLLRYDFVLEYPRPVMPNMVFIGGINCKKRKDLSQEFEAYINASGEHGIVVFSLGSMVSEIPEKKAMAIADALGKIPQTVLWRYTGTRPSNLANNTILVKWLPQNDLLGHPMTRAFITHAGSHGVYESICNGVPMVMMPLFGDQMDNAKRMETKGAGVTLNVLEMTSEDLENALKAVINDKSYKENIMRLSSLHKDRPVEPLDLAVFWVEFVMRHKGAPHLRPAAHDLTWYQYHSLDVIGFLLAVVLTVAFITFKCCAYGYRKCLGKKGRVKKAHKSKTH
# [4] = molecular target: T3, UDP-glucuronosyltransferase 1A8 (Homo sapiens, UniProt Q9HAW9); test: Drug metabolism assessed as human UGT1A8-mediated glucuronidation expressed in baculovirus infected insect sf9 cells incubated for 5 mins prior to UDPGA addition measured after 5 to 30 mins by LC-UV analysis; type: ADME; summary of the method: as §1
# T3 sequence (Q9HAW9 whole entry): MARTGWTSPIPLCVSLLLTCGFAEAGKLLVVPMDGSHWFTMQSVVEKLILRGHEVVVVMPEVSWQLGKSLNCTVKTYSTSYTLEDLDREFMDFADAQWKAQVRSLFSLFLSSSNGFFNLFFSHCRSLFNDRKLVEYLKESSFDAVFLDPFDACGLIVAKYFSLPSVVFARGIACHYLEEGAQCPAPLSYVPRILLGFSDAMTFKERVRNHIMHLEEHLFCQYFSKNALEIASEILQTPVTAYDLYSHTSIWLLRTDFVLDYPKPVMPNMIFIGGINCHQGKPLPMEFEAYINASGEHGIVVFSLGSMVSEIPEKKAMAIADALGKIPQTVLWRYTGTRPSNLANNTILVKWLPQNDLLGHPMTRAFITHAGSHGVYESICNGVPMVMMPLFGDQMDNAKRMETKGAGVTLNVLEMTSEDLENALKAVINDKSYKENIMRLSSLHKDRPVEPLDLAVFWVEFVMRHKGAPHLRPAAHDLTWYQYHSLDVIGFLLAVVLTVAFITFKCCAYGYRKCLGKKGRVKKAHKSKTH
# [5] = molecular target: T4, UDP-glucuronosyltransferase 2B17 (Homo sapiens, UniProt O75795); test: Drug metabolism assessed as human UGT2B17-mediated glucuronidation expressed in baculovirus infected insect sf9 cells incubated for 5 mins prior to UDPGA addition measured after 5 to 30 mins by LC-UV analysis; type: ADME; summary of the method: as §1
# T4 sequence (O75795 whole entry): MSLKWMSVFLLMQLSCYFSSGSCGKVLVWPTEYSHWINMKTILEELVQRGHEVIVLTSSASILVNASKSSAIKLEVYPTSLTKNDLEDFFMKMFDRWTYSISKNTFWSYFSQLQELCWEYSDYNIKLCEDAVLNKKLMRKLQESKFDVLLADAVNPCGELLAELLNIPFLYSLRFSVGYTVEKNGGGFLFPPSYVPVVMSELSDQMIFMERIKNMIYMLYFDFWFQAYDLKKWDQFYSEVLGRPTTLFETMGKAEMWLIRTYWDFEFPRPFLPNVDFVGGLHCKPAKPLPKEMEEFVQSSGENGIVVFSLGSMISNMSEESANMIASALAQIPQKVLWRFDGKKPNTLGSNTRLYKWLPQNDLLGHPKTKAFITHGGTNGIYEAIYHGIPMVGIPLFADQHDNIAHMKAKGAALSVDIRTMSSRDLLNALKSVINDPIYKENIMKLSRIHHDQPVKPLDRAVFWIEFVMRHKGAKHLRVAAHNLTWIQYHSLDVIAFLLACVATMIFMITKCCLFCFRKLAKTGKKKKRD
Drug metabolism (Liver microsome),Drug metabolism [1],Drug metabolism [2],Drug metabolism [3],Drug metabolism [4],Drug metabolism [5],Compound
5200 pmol/min/mg,7100 pmol/min/mg,520 pmol/min/mg,metabolite_not_detected,9400 pmol/min/mg,metabolite_not_detected,O=C(Nc1ccc(Cl)c(O)c1)Nc1ccc(Cl)c(Cl)c1
2700 pmol/min/mg,5700 pmol/min/mg,850 pmol/min/mg,metabolite_not_detected,5700 pmol/min/mg,metabolite_not_detected,O=C(Nc1ccc(Cl)c(Cl)c1)Nc1ccc(Cl)cc1O
8500 pmol/min/mg,3900 pmol/min/mg,820 pmol/min/mg,metabolite_not_detected,5000 pmol/min/mg,metabolite_not_detected,O=C(Nc1ccc(Cl)cc1)Nc1cc(Cl)c(Cl)cc1O
